ABCG2 inh: blocks JC-1 efflux by human ABCG2 transporter; Q9UNQ0; IgMXP3 cells, flow cytometry; inhibition, % at 6.6 µM; hit rate 0.1% among 190,000;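 active means inhibition above 80%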;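 further: 0% = DMSO and 100% = nicardipine control wells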
Target sequence (Q9UNQ0 whole entry, looked up): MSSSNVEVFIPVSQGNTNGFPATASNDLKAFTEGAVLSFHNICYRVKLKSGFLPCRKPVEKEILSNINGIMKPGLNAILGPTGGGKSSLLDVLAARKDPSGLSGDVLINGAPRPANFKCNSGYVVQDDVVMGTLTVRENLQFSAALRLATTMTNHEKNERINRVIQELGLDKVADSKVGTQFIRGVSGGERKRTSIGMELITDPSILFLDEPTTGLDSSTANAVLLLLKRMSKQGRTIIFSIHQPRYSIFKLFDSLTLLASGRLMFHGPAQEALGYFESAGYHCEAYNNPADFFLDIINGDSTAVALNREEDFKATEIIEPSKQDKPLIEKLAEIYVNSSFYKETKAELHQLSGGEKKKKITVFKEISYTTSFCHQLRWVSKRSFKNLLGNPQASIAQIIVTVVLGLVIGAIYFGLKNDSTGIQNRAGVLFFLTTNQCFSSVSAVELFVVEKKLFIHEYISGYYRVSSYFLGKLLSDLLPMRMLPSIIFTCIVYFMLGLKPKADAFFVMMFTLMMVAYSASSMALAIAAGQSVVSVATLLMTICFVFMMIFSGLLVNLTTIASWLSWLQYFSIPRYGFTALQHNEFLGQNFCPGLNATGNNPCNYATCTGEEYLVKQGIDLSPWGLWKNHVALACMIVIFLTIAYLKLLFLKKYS
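Test system: ABCG2 IgMXP3 and barcoded ABCB1 CCRF-Adr cell mix; Schedule: cells with compound and JC-1, 10 min at 25 °C, rotating, no wash; Technique: flow cytometry of retained JC-1 fluorescence; Measure: % inhibition of efflux relative to nicardipine and DMSO; Controls: nicardipine high and DMSO low controls.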
RAM inhibit: yeast RAM network inhibition. S. cerevisiae dse1pr::URA3 reporter, 5-FOA growth OD615, 2 d; analog-sensitive cbk1-as2 kinase mutant strain. inhibition, % at 50 µM. hit rate 1.8% among 190,000;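 active means inhibition above a set limit, 3 SD over mean compound inhibition, cut at about 8.4% in these data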;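 further: 0% = DMSO-only wells with no growth and 100% = 10 µM 1-NA-PP1 full growth; inhibition rescues growth on 5-FOA so higher OD means more RAM inhibition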
Arbovirus anti: arbovirus infection inhibition; arbovirus infection cell-based antiviral screen; inhibition, % at 10 µM; hit rate 0.37% among 200,000; AID 1251; in the data active means inhibition above about 30%
ABCB1 block: inhibitors of human ABCB1 transporter, ABCG2 counter-screen. AID 1326. P08183. hit rate 0.067% among 190,000. CCRF-Adr cells, JC-1 efflux, flow cytometry. inhibition, % at 6.6 µM; in the data active means inhibition above about 40%;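 further: 0% = vehicle and 100% = reference inhibitor; higher value means more JC-1 retained so stronger ABCB1 efflux block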
* marks the source's active call; other numbers are inactive results. The list is not random: actives were taken first. Their share in the collection is about 2.3%.

SMILES	ABCG2 inh	RAM inhibit	Arbovirus anti	ABCB1 block
COc1cc([N+](=O)[O-])cc2cc(C(=O)N3CCN=C3c3ccccc3)c(=O)oc12	4.5	8.9*	5.2	0.5
COc1cccc(-c2cc(C(=O)N3CC4(C)CC3CC(C)(C)C4)no2)c1 (stereo not drawn)	4.8	10.3*	-21.1	0.9
COc1ccccc1NC(=O)CSc1nnc(-c2ccco2)n1Cc1ccco1	3.3	1.6	6.6	1.4
COc1ccc(CN(C(=O)c2cc3ccccc3oc2=O)C2CCCCC2)cc1OC	7.9	0.6	103.0*	2.1
Cc1ccc(S(=O)(=O)c2cc3cc(Br)ccc3oc2=O)cc1	24.0	4.9	-3.4	0.6
COc1ccc(C2C(C(C)=O)=C(C)N=c3s/c(=C\c4cc(C)n(C)c4C)c(=O)n32)c(OC)c1 (stereo not drawn)	3.6	8.4*	-16.6	1.6
Cc1cccc(CSC(Nc2ccc(F)cc2)=C(C#N)C#N)c1	6.2	7.3	-25.5	1.1
O=C(c1nc2ccccn2c1CN1CCN(c2ccccc2O)CC1)N1CCCC1	1.5	-0.3	-3.1	1.3
Cc1cc(F)ccc1S(=O)(=O)Nc1ncnc2sc3c(c12)CCC3	3.4	1.7	15.9	0.2
COc1ccc(NC(=O)c2c[nH]n3c(=O)cc(C4CCN(C(=O)OC(C)(C)C)CC4)nc23)cc1Cl	-4.2	7.4	48.6*	-2.1
COc1ccc(N(CC(=O)N2CCc3ccccc32)S(=O)(=O)c2c(C)nn(C)c2C)cc1	9.8	8.9*	2.9	3.9
COc1ccc(CSc2nnc(C)n2N)cc1	0.5	1.3	-6.9	0.1
CCc1ccc(C2=CC(c3cc(Br)ccc3F)n3ncnc3N2)cc1 (stereo not drawn)	0.8	4.2	62.1*	0.3
CCCOc1ccc(OCCn2nc(C(=O)O)c3ccccc3c2=O)cc1	1.6	9.6*	12.4	-0.1
COC(=O)c1c(/N=C/N(C)C)sc2c1CCN(c1ncc(C(F)(F)F)cc1Cl)C2	20.4	0.7	9.0	0.9
O=C(c1ccc(COc2c(F)c(F)c(F)c(F)c2F)o1)N1CCOCC1	0.6	1.6	5.1	0.0
O=C(CSc1ccc(Cl)cc1)N1CCN(c2ncc(C(F)(F)F)cc2Cl)CC1	1.1	11.3*	12.6	0.8
COc1ccc(C2C(C(C)=O)=C(C)N=c3s/c(=C\c4ccco4)c(=O)n32)c(OC)c1 (stereo not drawn)	-0.3	3.3	-13.4	0.3
CN(C)S(=O)(=O)c1cccc(NC(=S)NC2CCCCC2)c1	15.0	2.8	4.1	0.3
CCOc1ccccc1NC(=O)C1CCN(c2ccc(S(=O)(=O)N3CCCC3)cc2)CC1	5.1	4.1	-8.4	2.2
COCCNC(=O)c1onc(CSc2ccccc2C)c1C(=O)O	7.0	0.8	1.4	0.8
CCc1cc(C(=O)OC)c(NC(=O)c2cc(Br)cs2)s1	6.0	10.3*	0.7	0.7
O=C(O)c1ccc(-c2nc(-c3ccc(Cl)cc3)cs2)cc1	6.8	2.0	41.2*	0.7
O=C(O)c1ccc(-n2cc(-c3cc4ccccc4oc3=O)[nH]c2=S)cc1	-1.1	2.0	3.0	-0.5
O=C(CSc1nc(-c2ccccc2)nc2ccc(F)cc12)Nc1ccc(C(=O)O)cc1	8.8	3.4	10.3	-0.8
SMILES	ABCG2 inh	RAM inhibit	Arbovirus anti	ABCB1 block
O=C(CSc1nc2ccccc2s1)c1cc2ccccc2o1	1.8	9.4*	12.3	-0.3
COC(=O)c1ccccc1NC(=O)c1ccc(COc2ccc(C)c(C)c2)o1	2.4	10.2*	48.0*	0.8
COc1ccc(C(=O)NNC(=O)CN2CCC(n3nnc4cc(C(F)(F)F)ccc43)CC2)cc1	3.0	2.7	0.7	0.6
COc1ccc(C2CC(c3ccccc3OC(C)=O)=NN2C(=O)/C=C/c2ccccc2)cc1OC (stereo not drawn)	7.5	8.5*	-18.0	4.2
Cc1ccc(C)n1-c1ccc(C(=O)/C=C/N(C)C)cc1	-2.3	2.4	-8.0	-1.0
Cc1cc(C)c2cc(CN(Cc3cccnc3)C(=O)c3ccc(F)cc3)c(Cl)nc2c1	3.8	-0.2	91.1*	5.2
CC1CC(C)(C)CC2(C1)NC(=O)N(CC(=O)NCCc1ccc3c(c1)OCCO3)C2=O (stereo not drawn)	0.0	2.4	8.7	0.0
CNc1ccc(/C=C(\CCC(=O)O)c2nc3ccccc3s2)cc1[N+](=O)[O-]	2.1	10.5*	12.6	0.1
COc1ccc(S(=O)(=O)N(C(=O)C(C)C)c2ccc3oc(=O)sc3c2)cc1	0.8	1.2	-2.0	0.3
CCOc1ccccc1/C=N/Nc1ccccc1[N+](=O)[O-]	11.0	9.8*	1.9	5.7
CCc1cc2ccc(C)cc2nc1SCC(=O)Nc1cc(OC)c(OC)cc1C(=O)O	-3.3	-1.5	7.3	-0.3
COC(=O)c1ccccc1NC(=O)c1ccc(COc2cc(C)cc(C)c2)o1	8.5	11.2*	21.7	1.2
CCc1cc2c(=O)c(-c3cscn3)coc2c(CN(C)C)c1O	18.8	-0.5	38.5*	1.0
Cc1nc(-c2ccccc2)sc1C(=O)O	1.2	0.2	0.9	0.1
Cc1cc(N2CCC(C)CC2)nc2ccc(N3C(=O)CCC3=O)cc12	3.1	2.7	8.2	0.5
Cc1ccc(Nc2nc(-c3ccc(O)c(O)c3)cs2)nc1	-0.3	1.2	-20.3	-0.4
COc1ccc(-c2csc(Nc3ccc(C)cn3)n2)cc1OC	0.5	2.0	52.6*	-0.2
O=C(O)c1ccc(-c2nc(-c3ccc(Cl)cc3Cl)cs2)cc1	3.3	3.1	13.3	0.0
COC(=O)CN1C(=O)Nc2ccc(Br)cc2C1c1ccccc1 (stereo not drawn)	14.3	1.2	18.1	1.5
CC(C)C[C@H](NC(=O)c1nc[nH]c1C(=O)NC(c1ccccc1)c1ccccc1)C(=O)OCc1ccccc1	3.5	5.6	-3.6	0.8
O=C(CCCN1C(=O)/C(=C/c2cccs2)SC1=S)Nc1cccc(C(=O)O)c1	0.0	2.1	38.1*	0.1
COc1cc(-c2nnc(SCc3ccccc3Cl)o2)cc(OC)c1OC	10.1	10.6*	-2.2	1.7
CNc1oc(-c2cccc3ccccc23)nc1C#N	1.8	2.6	3.2	0.3
O=S(=O)(Nc1ncccn1)c1ccc(Nc2ncnc3ccccc23)cc1	0.4	2.3	1.7	0.3
Fc1ccc(Br)cc1C1C=C(c2ccc(Br)cc2)Nc2ncnn21 (stereo not drawn)	0.2	3.7	70.8*	0.3
SMILES	ABCG2 inh	RAM inhibit	Arbovirus anti	ABCB1 block
COc1ccc(C)cc1NC(=O)CSc1nnc(COc2ccc(Cl)cc2)n1Cc1ccco1	10.5	9.7*	-9.7	1.8
O=C(OCC(=O)N1CCN(C(=O)c2ccco2)CC1)c1cc(-c2ccc(Cl)c(Cl)c2Cl)nc2ccccc12	1.5	9.5*	-39.4	3.9
Cc1cccc(-c2nsc(SCC(=O)Nc3ccc4c(c3)OCO4)n2)c1	-2.0	4.4	3.6	-0.7
Cc1cc(Cl)ccc1OCC(=O)OCC(=O)Nc1ccc(F)c([N+](=O)[O-])c1	19.5	9.2*	3.8	0.7
CCOC(=O)CSc1nnc(CNC(=O)c2ccc(OC)cc2)n1C1CCCCC1	2.4	1.7	2.9	2.0
Cc1cc(C)c(NC(=O)COC(=O)c2cccc3c2C(=O)c2ccccc2C3=O)c(C)c1	4.0	4.2	-9.7	1.3
Cn1c(=O)[nH]c(=O)c2[nH]c(CN3CCN(C(=O)c4ccco4)CC3)nc21	0.4	1.4	1.7	0.2
Cc1ccc2c(c1)c(Sc1ccccc1)c(CC(=O)O)n2C	-4.8	6.4	31.0*	-0.1
Cc1[nH]n(-c2ccccc2)c(=O)c1C(C[N+](=O)[O-])c1ccc(Cl)cc1 (stereo not drawn)	5.0	0.0	-9.3	0.3

Screening data (PubChem BioAssay)
